Data taken from ChEMBL document CHEMBL4725388, “Characterization of Aminobenzylphenols as Protein Disulfide Isomerase Inhibitors in Glioblastoma Cell Lines” (J Med Chem, 2020).
Each block holds one molecule with its values, some of them ahead of it. Active and inactive are the calls of the source. The calls are words filed in the database; no cut-off is given here.

How the values were obtained:
[1] = Drug uptake in human A 172 cell cytoplasm at 10 uM measured after 24 hrs by PDI antibody/DAPI staining based confocal microscopic analysis; format: ADME, subcellular; conditions: a 172, 24 h
[2] = biological target: T1, Protein disulfide-isomerase (Homo sapiens, UniProt P07237); test: Binding affinity to PDIA1 in human U-87 MG cells at 5 uM measured after 24 hrs in presence of DTT by coomassie staining GFP channel based Western blot assay; format: cell-based
Target sequence in this assay (P07237 18-508 limits assumed): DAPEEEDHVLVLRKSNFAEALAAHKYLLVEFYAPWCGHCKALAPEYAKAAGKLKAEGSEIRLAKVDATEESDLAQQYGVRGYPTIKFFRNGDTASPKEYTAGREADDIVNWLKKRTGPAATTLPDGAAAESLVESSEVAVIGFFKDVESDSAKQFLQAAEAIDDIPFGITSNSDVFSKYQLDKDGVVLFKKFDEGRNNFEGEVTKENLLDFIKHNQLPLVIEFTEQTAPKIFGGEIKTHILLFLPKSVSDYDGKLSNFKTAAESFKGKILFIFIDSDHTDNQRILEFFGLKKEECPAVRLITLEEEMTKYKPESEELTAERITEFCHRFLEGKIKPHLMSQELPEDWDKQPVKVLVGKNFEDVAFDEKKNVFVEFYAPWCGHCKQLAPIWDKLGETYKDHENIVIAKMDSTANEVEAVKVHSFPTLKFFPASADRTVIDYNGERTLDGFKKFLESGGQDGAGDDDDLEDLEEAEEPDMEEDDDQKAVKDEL

[3] = Drug uptake in human A 172 cell endoplasmic reticulum at 10 uM measured after 24 hrs by PDI antibody/DAPI staining based confocal microscopic analysis; format: ADME, subcellular; conditions: a 172, 24 h
[4] = Drug uptake in human A 172 cell nucleus at 10 uM measured after 24 hrs by PDI antibody/DAPI staining based confocal microscopic analysis; format: ADME, subcellular; conditions: a 172, 24 h
[5] = biological target: T2, Albumin (Bos taurus, UniProt P02769); test: Binding affinity to BSA at 100 uM measured after overnight incubation by coomassie staining GFP channel based Western blot assay; format: ADME, cell-free; conditions: cattle, serum
[6] = biological target: T1, Protein disulfide-isomerase; test: Inhibition of recombinant human wild-type N-terminal His-tagged PDIA1 expressed in Escherichia coli strain BL21(DE3) using bovine insulin as substrate preincubated for 1 hr followed by substrate addition
In short: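 IC50 from dose-response curves; PDI reductase assay for enzyme, MTT in U-87 MG cells for cytotoxicity; mean ± SD of at least three independent experiments.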
Target sequence in this assay (P07237 whole entry): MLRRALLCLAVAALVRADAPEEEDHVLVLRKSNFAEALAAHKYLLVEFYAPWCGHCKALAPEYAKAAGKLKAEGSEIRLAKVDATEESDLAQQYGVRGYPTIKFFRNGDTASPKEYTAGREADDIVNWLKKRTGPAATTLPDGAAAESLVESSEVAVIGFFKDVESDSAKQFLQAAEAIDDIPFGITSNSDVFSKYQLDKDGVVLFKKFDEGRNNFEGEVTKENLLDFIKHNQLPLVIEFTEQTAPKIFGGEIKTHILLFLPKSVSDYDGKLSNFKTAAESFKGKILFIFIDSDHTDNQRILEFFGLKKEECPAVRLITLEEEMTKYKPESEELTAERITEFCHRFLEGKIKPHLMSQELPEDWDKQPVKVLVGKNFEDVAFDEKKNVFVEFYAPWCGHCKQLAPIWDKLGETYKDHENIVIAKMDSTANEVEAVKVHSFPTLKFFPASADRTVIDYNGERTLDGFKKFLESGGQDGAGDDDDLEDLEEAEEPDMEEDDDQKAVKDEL

[7] = biological target: T1, Protein disulfide-isomerase; test: Binding affinity to PDIA1 in human U-87 MG cell lysates at 5 uM measured after 24 hrs by PAGE analysis; format: subcellular
Target sequence in this assay (P07237 18-508 limits assumed): as the sequence (P07237 18-508 limits assumed) above

[8] = biological target: T2, Albumin; test: Binding affinity to fetal bovine serum albumin at 20 uM measured after overnight incubation in presence of cell free DMEM medium by gel based assay; format: ADME; conditions: cattle
[9] = biological target: T1, Protein disulfide-isomerase; test: Binding affinity to recombinant human wild-type N-terminal His-tagged PDIA1 expressed in Escherichia coli strain BL21(DE3) at 20 uM measured after 24 hrs in presence of BSA by SDS PAGE analysis
Target sequence in this assay (P07237 18-508 limits assumed): as above

[10] = biological target: T1, Protein disulfide-isomerase; test: (§1) Inhibition of N-(4-(5,5-Difluoro-1,3,7,9-tetramethyl-5H-4(Gamma4),5(Gamma4)-dipyrrolo[1,2-c:2',1'-f][1,3,2]diazaborinin-10-yl))-N-(2-(4-((6-hydroxybenzo[d]-[1,3]dioxol-5-yl)(piperidin-1-yl)methyl)benzamido)ethyl)-benzamide binding to PDIA1 in human U-87 MG cell lysates measured after 24 hrs by PAGE analysis; format: subcellular
Target sequence in this assay (P07237 18-508 limits assumed): as above

[11] = biological target: T3, Protein disulfide-isomerase A2 (Homo sapiens, UniProt Q13087); test: as §1, with “recombinant PDIA2 (unknown origin)” for “PDIA1 in human U-87 MG cell lysates”
T3 sequence (Q13087 whole entry): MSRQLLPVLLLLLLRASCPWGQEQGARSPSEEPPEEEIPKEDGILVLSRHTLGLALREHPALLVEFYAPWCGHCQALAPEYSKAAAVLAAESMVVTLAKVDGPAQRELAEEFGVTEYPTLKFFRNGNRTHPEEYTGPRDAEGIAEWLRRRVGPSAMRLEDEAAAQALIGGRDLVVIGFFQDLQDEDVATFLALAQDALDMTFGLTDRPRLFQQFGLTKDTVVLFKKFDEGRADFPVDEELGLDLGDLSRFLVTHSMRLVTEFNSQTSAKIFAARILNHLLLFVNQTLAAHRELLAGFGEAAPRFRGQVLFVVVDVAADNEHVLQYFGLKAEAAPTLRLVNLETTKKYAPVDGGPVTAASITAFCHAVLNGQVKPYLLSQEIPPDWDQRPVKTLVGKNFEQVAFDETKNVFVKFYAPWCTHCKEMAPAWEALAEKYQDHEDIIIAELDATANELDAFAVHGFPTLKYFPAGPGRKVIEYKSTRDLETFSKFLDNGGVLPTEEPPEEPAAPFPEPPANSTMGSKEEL

[12] = biological target: T4, Protein disulfide-isomerase A3 (Homo sapiens, UniProt P30101); test: as §1, with “recombinant PDIA3 (unknown origin)” for “PDIA1 in human U-87 MG cell lysates”
T4 sequence (P30101 whole entry): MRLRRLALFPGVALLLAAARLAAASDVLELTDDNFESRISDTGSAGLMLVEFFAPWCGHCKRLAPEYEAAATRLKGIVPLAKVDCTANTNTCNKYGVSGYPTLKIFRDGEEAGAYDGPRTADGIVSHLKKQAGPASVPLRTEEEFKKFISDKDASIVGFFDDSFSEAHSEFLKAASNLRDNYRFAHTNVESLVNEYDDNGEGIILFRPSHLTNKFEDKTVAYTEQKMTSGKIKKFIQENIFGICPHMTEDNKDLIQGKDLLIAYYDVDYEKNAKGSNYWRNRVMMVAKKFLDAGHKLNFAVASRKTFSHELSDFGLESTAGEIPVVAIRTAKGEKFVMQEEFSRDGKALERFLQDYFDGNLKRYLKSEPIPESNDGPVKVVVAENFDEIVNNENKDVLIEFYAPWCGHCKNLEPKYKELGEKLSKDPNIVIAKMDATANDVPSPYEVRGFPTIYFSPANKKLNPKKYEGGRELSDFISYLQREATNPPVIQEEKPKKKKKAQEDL

[13] = biological target: T1, Protein disulfide-isomerase; test: Binding affinity to PDIA1 in human U-87 MG cells at 10 uM measured after 24 hrs in absence of fetal bovine serum by coomassie staining GFP channel based assay; format: cell-based
Target sequence in this assay (P07237 18-508 limits assumed): as the sequence (P07237 18-508 limits assumed) above

[14] = biological target: T1, Protein disulfide-isomerase; test: Inhibition of recombinant human wild-type N-terminal His-tagged PDIA1 expressed in Escherichia coli strain BL21(DE3) at 10 to 40 uM using bovine insulin as substrate preincubated for 1 hr followed by substrate addition; conditions: dose microM 10-40, time 1.0 hrs
Target sequence in this assay (P07237 18-508 limits assumed): as the sequence (P07237 18-508 limits assumed) above

[15] = biological target: T2, Albumin; test: Binding affinity to fetal bovine serum albumin at 40 uM measured after 24 hrs in presence of human U-87 MG cells by Western blot analysis; format: ADME, cell-free; conditions: cattle
[16] = biological target: T1, Protein disulfide-isomerase; test: Binding affinity to PDIA1 in human U-87 MG cells at 40 uM measured after 24 hrs in presence of fetal bovine serum by Western blot analysis; format: cell-based
[17] = test system: U-87MG ATCC; test: Upregulation of MYZAP gene expression in human U-87 MG cells at 20 uM incubated for 4 hrs followed by Bru addition during last 30 mins of incubation by Trizol reagent based gene sequencing analysis; format: functional, cell-based
[18] = Effect on total CALR expression in human U-87 MG cells at 20 uM measured after 12 to 48 hrs by Western blot analysis; format: ADME, cell-based; conditions: u-87mg atcc, time 12-48 hrs
[19] = test system: U-87MG ATCC; test: Upregulation of HSPA5 gene expression in human U-87 MG cells at 20 uM incubated for 4 hrs followed by Bru addition during last 30 mins of incubation by Trizol reagent based gene sequencing analysis; format: functional, cell-based
[20] = test system: U-87MG ATCC; test: Upregulation of NQO1 gene expression in human U-87 MG cells at 20 uM incubated for 4 hrs followed by Bru addition during last 30 mins of incubation by Trizol reagent based gene sequencing analysis; format: functional, cell-based
[21] = test system: U-87MG ATCC; test: Upregulation of SLC7A11 gene expression in human U-87 MG cells at 20 uM incubated for 4 hrs followed by Bru addition during last 30 mins of incubation by Trizol reagent based gene sequencing analysis; format: functional, cell-based
[22] = test system: U-87MG ATCC; test: Upregulation of CALR gene expression in human U-87 MG cells at 20 uM incubated for 4 hrs followed by Bru addition during last 30 mins of incubation by Trizol reagent based gene sequencing analysis; format: functional, cell-based

T2 sequence (P02769 whole entry): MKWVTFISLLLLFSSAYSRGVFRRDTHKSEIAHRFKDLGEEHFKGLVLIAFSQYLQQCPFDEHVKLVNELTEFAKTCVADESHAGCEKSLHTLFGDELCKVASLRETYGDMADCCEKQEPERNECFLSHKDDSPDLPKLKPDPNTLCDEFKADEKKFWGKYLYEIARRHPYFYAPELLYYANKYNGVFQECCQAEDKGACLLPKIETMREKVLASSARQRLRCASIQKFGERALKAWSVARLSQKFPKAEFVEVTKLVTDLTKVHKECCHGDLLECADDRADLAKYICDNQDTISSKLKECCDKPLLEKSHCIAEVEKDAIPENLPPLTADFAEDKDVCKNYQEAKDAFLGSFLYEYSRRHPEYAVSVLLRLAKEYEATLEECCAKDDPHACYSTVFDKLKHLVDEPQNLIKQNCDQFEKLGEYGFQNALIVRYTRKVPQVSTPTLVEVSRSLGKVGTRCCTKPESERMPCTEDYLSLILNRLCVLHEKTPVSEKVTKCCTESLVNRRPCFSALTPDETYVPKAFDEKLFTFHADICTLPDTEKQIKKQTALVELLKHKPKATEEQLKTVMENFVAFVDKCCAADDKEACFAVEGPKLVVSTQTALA

Drug uptake [1]: Active
Activity [2]: inactive
Drug uptake [3]: Active
Drug uptake [4]: Active
Activity [5]: Not Active
IC50 [6]: 1.37 µM
Activity [7]: Active
Activity [8]: Active
Activity [9]: Active
SMILES: CC1=CC(C)=[N+]2C1=C(c1ccc(C(=O)NCCNC(=O)c3ccc(C(c4cc5c(cc4O)OCO5)N4CCCCC4)cc3)cc1)c1c(C)cc(C)n1[B-]2(F)F (centres undefined)

inhibition [10]: Dose-dependent effect
IC50 [6]: 2.9 µM
inhibition (INH) [11]: Dose-dependent effect
inhibition (INH) [12]: Dose-dependent effect
SMILES: Oc1cc2c(cc1C(c1ccccc1)N1CCCCC1)OCO2 (centres undefined)

Drug uptake [1]: Active
Activity [13]: inactive
Drug uptake [3]: Active
Drug uptake [4]: Active
Activity [8]: Active
inhibition [14]: inactive
Activity [15]: Active
Activity [9]: Active
Activity [16]: inactive
SMILES: CC1=CC(C)=[N+]2C1=C(c1ccc(NC(=O)c3ccc(C(c4cc5c(cc4O)OCO5)N4CCCCC4)cc3)cc1)c1c(C)cc(C)n1[B-]2(F)F (centres undefined)

IC50 [6]: < 0.2 µM
SMILES: Oc1c(C(c2ccncc2)N2CCCCC2)ccc2ccoc12 (centres undefined)
Activity [17]: Active
Activity [18]: Non-Toxic
Activity [19]: Active
Activity [20]: Active
Activity [21]: Active
Activity [22]: Active
